From ChEMBL document CHEMBL3792373, “Anti-methicillin resistant Staphylococcus aureus activity, synergism with oxacillin and molecular docking studies of metronidazole-triazole hybrids” (Eur J Med Chem, 2016)
≈ marks a conversion by molar mass, not a printed value.

Key:
Staphylococcus aureus [1] = test: Antimicrobial activity against methicillin-resistant Staphylococcus aureus isolate 4a after 24 hrs by agar plate dilution method in presence of oxacillin (1:1); format: functional
How it was run: (§1)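 Test compound and oxacillin mixed 1:1, each at 32 µg/mL in the mixture, then serially diluted into agar plates. Clinical MRSA isolates at McFarland 0.5 in water were spotted onto the plates and incubated 24 h at 37 °C. Growth was read as white spots. NCTC 6571 S. aureus served as the dilution-series control.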

Staphylococcus aureus [2] = test: Antimicrobial activity against methicillin-resistant Staphylococcus aureus isolate 5a after 24 hrs by agar plate dilution method in presence of oxacillin (1:1); format: functional
How it was run: (§2)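 Clinical MRSA isolates, from axilla/nasal swabs and identified by mannitol salt agar, Gram stain and coagulase test. […] Inoculum adjusted to McFarland 0.5 in water. Plates incubated 24 h at 37 °C and scored for growth spots. Dilution series quality-controlled with S. aureus NCTC 6571. Combination lines used a 1:1 mixture with oxacillin.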

Staphylococcus aureus [3] = test: Antimicrobial activity against methicillin-resistant Staphylococcus aureus isolate 6a after 24 hrs by agar plate dilution method in presence of oxacillin (1:1); format: functional; how it was run: as §2
Staphylococcus aureus [4] = test: Antimicrobial activity against methicillin-resistant Staphylococcus aureus isolate 9a after 24 hrs by agar plate dilution method in presence of oxacillin (1:1); format: functional; how it was run: as §2
Staphylococcus aureus [5] = test: Antimicrobial activity against methicillin-resistant Staphylococcus aureus isolate 12a after 24 hrs by agar plate dilution method in presence of oxacillin (1:1); format: functional; how it was run: as §1
Staphylococcus aureus [6] = test: Antimicrobial activity against methicillin-resistant Staphylococcus aureus isolate 13a after 24 hrs by agar plate dilution method in presence of oxacillin (1:1); format: functional; how it was run: as §1
Staphylococcus aureus [7] = test: Antimicrobial activity against methicillin-resistant Staphylococcus aureus isolate 16a after 24 hrs by agar plate dilution method in presence of oxacillin (1:1); format: functional; how it was run: as §1
Staphylococcus aureus [8] = test: Antimicrobial activity against methicillin-resistant Staphylococcus aureus isolate 18a after 24 hrs by agar plate dilution method in presence of oxacillin (1:1); format: functional; how it was run: as §1
Staphylococcus aureus [9] = test: Antimicrobial activity against methicillin-resistant Staphylococcus aureus isolate 19a after 24 hrs by agar plate dilution method in presence of oxacillin (1:1); format: functional; how it was run: as §1
Staphylococcus aureus [10] = test: Antimicrobial activity against methicillin-resistant Staphylococcus aureus isolate 21a after 24 hrs by agar plate dilution method in presence of oxacillin (1:1); format: functional; how it was run: as §1
Staphylococcus aureus [11] = test: Antimicrobial activity against methicillin-resistant Staphylococcus aureus isolate 25a after 24 hrs by agar plate dilution method in presence of oxacillin (1:1); format: functional; how it was run: as §1
Staphylococcus aureus [12] = test: Antimicrobial activity against methicillin-resistant Staphylococcus aureus isolate 26a after 24 hrs by agar plate dilution method in presence of oxacillin (1:1); format: functional; how it was run: as §1
Staphylococcus aureus [13] = test: Antimicrobial activity against methicillin-resistant Staphylococcus aureus isolate 27a after 24 hrs by agar plate dilution method in presence of oxacillin (1:1); format: functional; how it was run: as §1
Staphylococcus aureus [14] = test: Antimicrobial activity against methicillin-resistant Staphylococcus aureus isolate 28a after 24 hrs by agar plate dilution method in presence of oxacillin (1:1); format: functional; how it was run: as §1
Staphylococcus aureus [15] = test: Antimicrobial activity against methicillin-resistant Staphylococcus aureus isolate 29a after 24 hrs by agar plate dilution method in presence of oxacillin (1:1); format: functional; how it was run: as §1
Staphylococcus aureus [16] = test: Antimicrobial activity against methicillin-resistant Staphylococcus aureus isolate 30a after 24 hrs by agar plate dilution method in presence of oxacillin (1:1); format: functional; how it was run: as §1
Staphylococcus aureus [17] = test: Bactericidal activity against methicillin-resistant Staphylococcus aureus isolate 1a assessed as reduction in colony counts at 32 ug/ml after 20 hrs by pour plate method (reference value: 12.73 +/- 0.223 log10CFU/ml); format: functional
Staphylococcus aureus [18] = test: Bactericidal activity against methicillin-resistant Staphylococcus aureus isolate 1a assessed as reduction in colony counts at 32 ug/ml after 24 hrs by pour plate method (reference value: 12.64 +/- 0.224 log10CFU/ml); format: functional
[19] = Cytotoxicity against human THP1 cells upto 50 uM treated 3 times per week for 14 days by MTT assay; format: cell-based; conditions: thp-1, 336 h
Staphylococcus aureus [20] = test: Bactericidal activity against methicillin-resistant Staphylococcus aureus isolate 1a assessed as reduction in colony counts at 32 ug/ml after 4 hrs by pour plate method in presence of oxacillin (1:1) (reference value: 6.14 +/- 0.456 log10CFU/ml); format: functional
Staphylococcus aureus [21] = test: Bactericidal activity against methicillin-resistant Staphylococcus aureus isolate 1a assessed as reduction in colony counts at 32 ug/ml after 8 hrs by pour plate method in presence of oxacillin (1:1) (reference value: 8.30 +/- 0.442 log10CFU/ml); format: functional
Staphylococcus aureus [22] = test: Bactericidal activity against methicillin-resistant Staphylococcus aureus isolate 1a assessed as reduction in colony counts at 32 ug/ml after 12 hrs by pour plate method in presence of oxacillin (1:1) (reference value: 10.12 +/- 0.428 log10CFU/ml); format: functional
Staphylococcus aureus [23] = test: Bactericidal activity against methicillin-resistant Staphylococcus aureus isolate 1a assessed as reduction in colony counts at 32 ug/ml after 20 hrs by pour plate method in presence of oxacillin (1:1) (reference value: 12.73 +/- 0.223 log10CFU/ml); format: functional
Staphylococcus aureus [24] = test: Antimicrobial activity against methicillin-resistant Staphylococcus aureus isolate 2a after 24 hrs by agar plate dilution method; format: functional
How it was run: (§3)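 Clinical MRSA isolates from axilla/nasal swabs, identified by mannitol salt agar, Gram stain and coagulase test. Agar plate dilution with compound series 0.03–128 µg/mL. Inoculum suspended in water to McFarland 0.5. Incubation 24 h at 37 °C. MIC read as the lowest level without white growth spots. Dilution series quality-controlled with S. aureus NCTC 6571.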

Staphylococcus aureus [25] = test: Antimicrobial activity against methicillin-resistant Staphylococcus aureus isolate 1a after 24 hrs by agar plate dilution method; format: functional; how it was run: as §3
Staphylococcus aureus [26] = test: Antimicrobial activity against methicillin-resistant Staphylococcus aureus isolate 6a after 24 hrs by agar plate dilution method; format: functional; how it was run: as §2
Staphylococcus aureus [27] = test: Antimicrobial activity against methicillin-resistant Staphylococcus aureus isolate 7a after 24 hrs by agar plate dilution method; format: functional; how it was run: as §2
Staphylococcus aureus [28] = test: Antimicrobial activity against methicillin-resistant Staphylococcus aureus isolate 10a after 24 hrs by agar plate dilution method; format: functional; how it was run: as §3
Staphylococcus aureus [29] = test: Antimicrobial activity against methicillin-resistant Staphylococcus aureus isolate 11a after 24 hrs by agar plate dilution method; format: functional; how it was run: as §3
Staphylococcus aureus [30] = test: Antimicrobial activity against methicillin-resistant Staphylococcus aureus isolate 14a after 24 hrs by agar plate dilution method; format: functional; how it was run: as §3
Staphylococcus aureus [31] = test: Antimicrobial activity against methicillin-resistant Staphylococcus aureus isolate 17a after 24 hrs by agar plate dilution method; format: functional; how it was run: as §3
Staphylococcus aureus [32] = test: Antimicrobial activity against methicillin-resistant Staphylococcus aureus isolate 18a after 24 hrs by agar plate dilution method; format: functional; how it was run: as §3
Staphylococcus aureus [33] = test: Antimicrobial activity against methicillin-resistant Staphylococcus aureus isolate 22a after 24 hrs by agar plate dilution method; format: functional; how it was run: as §3
Staphylococcus aureus [34] = test: Antimicrobial activity against methicillin-resistant Staphylococcus aureus isolate 23a after 24 hrs by agar plate dilution method; format: functional; how it was run: as §3
Staphylococcus aureus [35] = test: Antimicrobial activity against methicillin-resistant Staphylococcus aureus isolate 24a after 24 hrs by agar plate dilution method; format: functional; how it was run: as §3
Staphylococcus aureus [36] = test: Antimicrobial activity against methicillin-resistant Staphylococcus aureus isolate 25a after 24 hrs by agar plate dilution method; format: functional; how it was run: as §3
Staphylococcus aureus [37] = test: Antimicrobial activity against methicillin-resistant Staphylococcus aureus isolate 26a after 24 hrs by agar plate dilution method; format: functional; how it was run: as §3
Staphylococcus aureus [38] = test: Antimicrobial activity against methicillin-resistant Staphylococcus aureus isolate 27a after 24 hrs by agar plate dilution method; format: functional; how it was run: as §3
Staphylococcus aureus [39] = test: Antimicrobial activity against methicillin-resistant Staphylococcus aureus isolate 28a after 24 hrs by agar plate dilution method; format: functional; how it was run: as §3

Cc1ncc([N+](=O)[O-])n1CCn1cc(COc2c(Cl)cccc2Cl)nn1
MIC (Staphylococcus aureus [1]): 2 µg/mL | MIC (Staphylococcus aureus [2]): 1 µg/mL | MIC (Staphylococcus aureus [3]): 1 µg/mL | MIC (Staphylococcus aureus [4]): 2 µg/mL | MIC (Staphylococcus aureus [5]): 2 µg/mL | MIC (Staphylococcus aureus [6]): 4 µg/mL | MIC (Staphylococcus aureus [7]): 2 µg/mL | MIC (Staphylococcus aureus [8]): 4 µg/mL | MIC (Staphylococcus aureus [9]): 2 µg/mL | MIC (Staphylococcus aureus [10]): 1 µg/mL | MIC (Staphylococcus aureus [11]): 4 µg/mL | MIC (Staphylococcus aureus [12]): 4 µg/mL | MIC (Staphylococcus aureus [13]): 4 µg/mL | MIC (Staphylococcus aureus [14]): 1 µg/mL | MIC (Staphylococcus aureus [15]): 4 µg/mL | MIC (Staphylococcus aureus [16]): 8 µg/mL | Activity (Staphylococcus aureus [17]): 5.57 log10CFU/ml | Activity (Staphylococcus aureus [18]): 5.84 log10CFU/ml | Activity [19]: Non-toxic | Activity (Staphylococcus aureus [20]): 5.5 log10CFU/ml | Activity (Staphylococcus aureus [21]): 5.85 log10CFU/ml | Activity (Staphylococcus aureus [22]): 5.91 log10CFU/ml | Activity (Staphylococcus aureus [23]): 5.26 log10CFU/ml | MIC (Staphylococcus aureus [24]): 4 µg/mL (≈ 10.1 µM) | MIC (Staphylococcus aureus [25]): 4 µg/mL (≈ 10.1 µM) | MIC (Staphylococcus aureus [26]): 4 µg/mL (≈ 10.1 µM) | MIC (Staphylococcus aureus [27]): 4 µg/mL (≈ 10.1 µM) | MIC (Staphylococcus aureus [28]): > 128 µg/mL | MIC (Staphylococcus aureus [29]): 16 µg/mL (≈ 40.3 µM) | MIC (Staphylococcus aureus [30]): > 128 µg/mL | MIC (Staphylococcus aureus [31]): 32 µg/mL (≈ 80.6 µM) | MIC (Staphylococcus aureus [32]): 32 µg/mL (≈ 80.6 µM) | MIC (Staphylococcus aureus [33]): > 128 µg/mL | MIC (Staphylococcus aureus [34]): > 128 µg/mL | MIC (Staphylococcus aureus [35]): > 128 µg/mL | MIC (Staphylococcus aureus [36]): 64 µg/mL (≈ 161 µM) | MIC (Staphylococcus aureus [37]): 64 µg/mL (≈ 161 µM) | MIC (Staphylococcus aureus [38]): 64 µg/mL (≈ 161 µM) | MIC (Staphylococcus aureus [39]): 128 µg/mL (≈ 322 µM)
